Assay results: the EternaBench riboswitch data

Test system: MS2 coat protein
Assay: apparent Kd, MS2 coat protein; higher = weaker binding; RNA-MaP array; FMN 200 µM where present
Procedure, shortened: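 Stalled E. coli RNA polymerase transcribed the designs on Illumina sequencing-chip clusters. SNAP-549-labelled MS2 coat protein was titrated from 0.7 or 1.5 nM, doubling to 3 µM, without and then with constant ligand, in 100 mM Tris-HCl pH 7.5, 80 mM KCl, 4 mM MgCl2, BSA, DTT, yeast tRNA and Tween-20. Per-cluster binding curves were fitted to green signal normalised to red-channel RNA signal and control-cluster median Fmax. The apparent Kd is the median of the filtered fits.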

[1] = designed as: ON switch for flavin mononucleotide, no ligand
[2] = ligand present: flavin mononucleotide, designed as: ON switch for flavin mononucleotide
[3] = designed as: OFF switch for flavin mononucleotide, no ligand
[4] = ligand present: flavin mononucleotide, designed as: OFF switch for flavin mononucleotide

| Sequence | apparent Kd [1] [nM] | apparent Kd [2] [nM] | apparent Kd [3] [nM] | apparent Kd [4] [nM] |
| --- | --- | --- | --- | --- |
| CGCUACGUUUCGUAGCAGUGUCAUCGAGAAGGCCCUGACAUGAGGAUCACCCAUGUUCCUGAAAAGGAGGAUAUCGAUGAUACA | 8.86 | 7.04 |  |  |
| CGCUAUGACAUAGGAUAUUGGUACAUGAGGAUCACCCAUGUCAACUUUUUAGCAUAAUUUGUUGACAAGAAGGAUGUGGUAGCG | 54.1 | 12.6 |  |  |
| CGCUAUUAUGUAGGAUAUACAUUUUUUAUGUAUGUAGAAGGACAUGAGGAUCACCCAUGUAAAUUAAUUUUAAUUAUCUUAGCG |  |  | 16.4 | 13.3 |
| CGCUCUAUAUAUUAGGCAAGAAUCAGAAGGCGUUACAUGAGGAUCACCCAUGUUUUGUAUAGUAACGAGGAUAUGAUAUGAGCG |  |  | 13.6 | 14.5 |
| CGGAACAUGAGGAUCACCCAUGUAGCUACUUAAAGGUGCUACAGAAGGGACAUUGCGCGUCAUGGUCAGGAUAUGUAGGGCUGA | 379 | 108 |  |  |
| CGGAUGUGAGGAUAUACAUGAGGAUCACCCAUGUGAGCCAGCUAGCUGACUGGCUCGUGUAGAAGGCACGUCUG |  |  | 15.5 | 28.9 |
| CGGCAAUGACGAGGAUAUAGACAUGAGGAUCACCCAUGUAACAGUAUUACAGGGCGUCUUCUCGGCUAGAAGGCGUUCUAUGCC |  |  | 59.4 | 62.6 |
| CGGCCAUAUCGAGGAUAUAAGUCUAGGACAUGAGGAUCACCCAUGUAUGUCUUAGAAGGCGAUAUGGCCAGCCUGUUACAGGCA | 28.9 | 5.83 |  |  |
| CGGGAUUCCUGAGGAUAUGGAGCUGUCUACCUGGGCGACAUGAGGAUCACCCAUGUAGAACGCCUCCAGAAGGCAGCGAGAUUG |  |  | 27.3 | 23.8 |
| CGGGCUGCCAGAGGAUAAUGGACAUGAGGAUCACCCAUGUGUCAGGAUAUGGGUUUCACAUGGACUCAGAAGGGACCAGCCCGA | 82.5 | 22.4 |  |  |
| CGGGCUGCUGUGAGGAUAUGCCUGUGGGUGCGUGGGUAGAAGGCACAUGAGGAUCACCCAUGUCCUGCGGCUCG |  |  | 736 | 537 |
| CGGGUAUAUCGAGGAUAUAAGUCUAGGACAUGAGGAUCACCCAUGUAUGUCUUAGAAGGCGAUAUACCCAGCCUGUUACAGGCA | 31 | 6.37 |  |  |
| CGGUCGAUGUAAGGAUAUCGACUGGAUAACAGUCGAGAAGGUACAUGAGGAUCACCCAUGUAAUCCAAUAAUAAAUAACGACCG |  |  | 11.4 | 23.2 |
| CGUAUAUGGGAGAAGGCAUGUUCCAAAGGGCCAUGAGGAUAUCCUAAGUGUACGCUUUGCGACAUGAGGAUCACCCAUGUAGCA | 8.95 | 6.34 |  |  |
| CGUAUGUGAGGAUAUGACAAUGGUAUCUUCGGAUACCAUUGUCAGAAGGAACAUGAGGAUCACCCAUGUAGAUC |  |  | 53.2 | 110 |
| CGUCCUUAGUGAGGAUAUCAGAAACUACGGAAAUGAGAAGGCACAUGAGGAUCACCCAUGUAAAUAACGGCCGGUCUUGGCAGC |  |  | 7.27 | 15.2 |
| CGUCGUCUACGACGCACAUGAGGAUCACCCAUGUGGCAGACACAGGAUAUCCGUUGGAAUGUCCAGGAGAAGGGUGAUCGCAUA | 38.6 | 77.5 |  |  |
| CGUCUGGAUCAAGGAUAUGUCAAGACGCUCCGCGUACACAUGAGGAUCACCCAUGUCAACAAAUGACAGAAGGUGAUAAUGGCC | 80.3 | 444 |  |  |
| CGUGAACAUGAGGAUCACCCAUGUGAAAAACGUAGAGGAUAUGUCACAUGAGUGUAAAAGACAGAAGGCUAUCGUG | 151 | 27.1 |  |  |
| CGUGCUAUGUAGAAGGCAGAUCUGAUUCAGAUCUGAGGAUAUACAUGAGGAUCACCCAUGUUAUGCACCAGCACGAGAGUGCAG |  |  | 7.18 | 14.4 |
| CGUGUUGACGAAGGAUAUGGAUACAUGAGGAUCACCCAUGUAUAUUUUGUGAUCAAGUUUAAGAUCCAGAAGGUCGUUGACACG |  |  | 77.6 | 131 |

| Sequence | apparent Kd [1] [nM] | apparent Kd [2] [nM] | apparent Kd [3] [nM] | apparent Kd [4] [nM] |
| --- | --- | --- | --- | --- |
| CGUUGUAACGCAGGAUAUCCAAAGCUUUUUGCAGGAGAAGGGUGUUACAUGAGGAUCACCCAUGUGAAGGCCCGCAUUCCUCAU |  |  | 5.57 | 6.41 |
| CGUUGUUAAGGAUAUGGACUCUUGAACAUGAGGAUCACCCAUGUGCGCGUGGUCUAAAUACCAGAAGGUGGCCGCC |  |  | 31.7 | 29.3 |
| CGUUGUUCCGCAGGAUAUGCAUUGGAUUACAAUGCAGAAGGGCGAUUACAUGAGGAUCACCCAUGUGUGGACAAUAAGGAAGAG | 1490 | 142 |  |  |
| CGUUUUCACAUUUUAGUGUUUUAUACAGAAGGCCAUACACAUGAGGAUCACCCAUGUCAGGAAUUGGAGGAUAUGUUAUUGACG | 5.92 | 4.85 |  |  |
| CUAAAUUAGUAGAAGGACGGAGAGUAAGAAGUCGUAGGAUAUACAUAAGACAUGAGGAUCACCCAUGUGUGUAUGUUGGGUAUG |  |  | 6.54 | 6.65 |
| CUACAUGAGGAUCACCCAUGUGCACACCGGAUCGGUAUGCGCAGAAGGGCCAUGGAGAAAGCCAGGCAGGAUAUGCAAAGGGCU | 258 | 176 |  |  |
| CUACUCAUGUAAGGAUAUGCAGCCGAAACGGCUGCAGAAGGUACUAUAAUACAUGAGGAUCACCCAUGUAAAAUAAAUAAAGUU | 33.8 | 14.7 |  |  |
| CUAUAGAUAUCAGGAUAUCUAUUUCCUACAUGAGGAUCACCCAUGUAGAGGAUCACCCAUGUAAAGGAGAAGGGAUAUCUAUAG | 91.3 | 20.4 |  |  |
| CUAUGAGCGAUAGGAUAUACUGAGAUUGAGUGGGUAGAAGGAUCGAUAGUGUAGAAGACAUGAGGAUCACCCAUGUUACGGGUU | 892 | 290 |  |  |
| CUAUGCGGAAUAGGAUAUUCAUUCAUGAGGAUAGAAGAAGGGUUACAUGAGGAUCACCCAUGUAUGCACAUGAGGAUCCCUUAG |  |  | 247 | 260 |
| CUAUUUAAGCAGAAGGCGUGGGAGAGAUUCACACGAGGAUAUGCGAUAACGGCGUAUGACAUGAGGAUCACCCAUGUACGUGCG | 5.83 | 4.91 |  |  |
| CUCACGUUAGUAGGAUAUCCGACAUGAGGAUCACCCAUGUCACUGCGUCGCUAAGGUAGAUGCAAGGAGAAGGGCUGAUAAAUA | 259 | 124 |  |  |
| CUCAUGUGAGGAUAUCAGUAGUAAAAAAAUAAAAUUACUACUGAGAAGGCACAUGAGGAUCACCCAUGUGCCAA |  |  | 16.1 | 28.6 |
| CUCAUGUGCGUCGGCAAGUUAACACAGGAUAUCCGAGAAAACAUGAGGAUCACCCAUGUAACUUCGGAGAAGGGUGAUGAGAGA | 64.9 | 23.1 |  |  |
| CUCCGUGGCGAGAAGGGCGGGAUUUUAGGUUCUGUAGGAUAUCGAAACAUGAGGAUCACCCAUGUAUUGAUCGGGUGCAGUGUG |  |  | 22 | 23.2 |
| CUCCUCGUGUCGAACAUGAGGAUCACCCAUGUAAUGGGCACCGAGGAUAUCCCGCUGGCGUUAUGGGAGAAGGCGGUGGAUUUA |  |  | 42.6 | 40.2 |
| CUCGAGUUAGGAUAUCGAACGUAACAAGCGGGAACUCCCGCCGAGAAGGAACAUGAGGAUCACCCAUGUGAAAA |  |  | 23.2 | 22.2 |
| CUCGGACAUGAGGAUCACCCAUGUGAGGAUAUGGCGCGAUCGUCGAAAGACGAUAGCGCCAGAAGGCACAAAUG |  |  | 65.4 | 195 |
| CUCUUGGCAGGAUAUGCAAUUUUAGACAUGAGGAUCACCCAUGUGAUCAUUCCAUAUUAUGCAGAAGGGCCUAAAC |  |  | 48.2 | 320 |
| CUCUUGUCAGGAUAUCUAAGCUGCCUCCCAGUAGCCGAAUUAGAGAAGGGACAUGAGGAUCACCCAUGUAAACG |  |  | 105 | 34.2 |
